Measurements published in ChEMBL document CHEMBL4613249, “Serendipitous Discovery of Leucine and Methionine Depletion Agents during the Search for Polyamine Transport Inhibitors” (J Med Chem, 2020).
The source made the active and inactive calls.

What was measured:
[1] = test system: CHO-K1; assay: Cytotoxicity against CHOK1 cells assessed as effect on cell growth at 10 uM measured after 48 hrs by MTS assay; assay type: cell-based, Cricetulus griseus; conditions: chinese hamster, cho-k1, 48 h
[2] = test system: CHO-K1; assay: Inhibition of polyamine transporter in DFMO-treated CHOK1 cells assessed as prevention of spermidine entry into cells by measuring rescue of DFMO-induced reduction in cell growth at 1 to 10 uM measured after 48 hrs in presence of amine oxidase suppressor aminoguanidine by MTS assay; assay type: cell-based; conditions: Cricetulus griseus
How it was run: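 CHO K1 cells (1000 cells/well) were pre-incubated 24 h with 1 mM aminoguanidine. They were then given fixed DFMO (4.2 mM) and spermidine (1 μM) plus increasing compound doses for 48 h at 37°C. EC50 is the concentration bringing MTS relative growth halfway between the DFMO+Spd and DFMO-only controls. Runs were done twice in triplicate, with SD.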

[3] = test system: CHO-K1; assay: Inhibition of polyamine transporter in CHOK1 cells assessed as rescue of 2.4 uM N-(anthracenylmethyl) homospermidine-induced toxicity by measuring cell growth at 7 uM measured after 48 hrs in presence of amine oxidase suppressor aminoguanidine by MTS assay (reference value: 23%); assay type: cell-based; parameters: scale not given: the % may be the effect or the level left; conditions: Cricetulus griseus
How it was run: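 CHO K1 cells (1000 cells/well, aminoguanidine 1 mM preincubation) were given a toxic Ant-44 dose (2.4 μM) with candidate compound at 5 or 7 μM. Cells were incubated 48 h at 37°C, and relative growth versus untreated control was read by MTS.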

[4] = test system: CHO-K1; assay: Cytotoxicity against CHOK1 cells assessed as effect on cell growth at < 7 uM measured after 48 hrs by MTS assay; assay type: cell-based, Cricetulus griseus; conditions: chinese hamster, cho-k1, 48 h
[5] = test system: CHO-K1; assay: Potentiation of 0.5 uM N-(anthracenylmethyl) homospermidine-induced toxicity in CHOK1 cells assessed as increase in Ant-44-induced reduction in cell growth measured after 48 hrs in presence of amine oxidase suppressor aminoguanidine by MTS assay; assay type: functional, cell-based; conditions: Cricetulus griseus
How it was run: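 CHO K1 cells were pretreated 24 h with 1 mM aminoguanidine, then given fixed Ant-44 (0.5 μM) plus increasing compound (up to 5 μM) for 48 h at 37°C. MTS growth was read, with EC50 defined as the dose halving growth relative to Ant-44 alone. Runs were done twice in triplicate, with SD.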

[6] = test system: L3.6pl; assay: Cytotoxicity against human L3.6PL cells assessed as reduction in cell viability measured after 72 hrs by MTS assay; assay type: cell-based
How it was run: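 L3.6pl cells, 500 cells/well in RPMI 1640 with 10% FBS and 250 μM aminoguanidine, plated overnight. Compound in PBS added, then 72 h at 37°C. MTS absorbance at 490 nm. IC50 is the dose giving 50% relative growth versus untreated control. Run twice in triplicate.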

[7] = test system: L3.6pl; assay: Cytotoxicity against human L3.6PL cells assessed as reduction in cell viability at 5 uM measured after 72 hrs by MTS assay; assay type: cell-based
[8] = test system: L3.6pl; assay: Potentiation of 2 uM N-(anthracenylmethyl) homospermidine-induced toxicity in human L3.6PL cells assessed as increase in Ant-44-induced reduction in cell growth measured after 72 hrs in presence of amine oxidase suppressor aminoguanidine by MTS assay; assay type: functional, cell-based
How it was run: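 L3.6pl cells (500 cells/well) were pretreated 24 h with 250 μM aminoguanidine in PBS, then given Ant-44 (2 μM) with increasing compound for 72 h at 37°C. MTS growth was read, with EC50 relative to the Ant-44-only control.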

[9] = molecular target: Large neutral amino acids transporter small subunit 1 (Homo sapiens) (UniProt Q01650); assay: Inhibition of LAT1-mediated [3H]-leucine uptake in human L3.6PL cells at 30 uM and 37 degree C measured after 2 mins by scintillation counter method; assay type: cell-based
Chain of Large neutral amino acids transporter small subunit 1 (Homo sapiens) (Q01650 whole entry): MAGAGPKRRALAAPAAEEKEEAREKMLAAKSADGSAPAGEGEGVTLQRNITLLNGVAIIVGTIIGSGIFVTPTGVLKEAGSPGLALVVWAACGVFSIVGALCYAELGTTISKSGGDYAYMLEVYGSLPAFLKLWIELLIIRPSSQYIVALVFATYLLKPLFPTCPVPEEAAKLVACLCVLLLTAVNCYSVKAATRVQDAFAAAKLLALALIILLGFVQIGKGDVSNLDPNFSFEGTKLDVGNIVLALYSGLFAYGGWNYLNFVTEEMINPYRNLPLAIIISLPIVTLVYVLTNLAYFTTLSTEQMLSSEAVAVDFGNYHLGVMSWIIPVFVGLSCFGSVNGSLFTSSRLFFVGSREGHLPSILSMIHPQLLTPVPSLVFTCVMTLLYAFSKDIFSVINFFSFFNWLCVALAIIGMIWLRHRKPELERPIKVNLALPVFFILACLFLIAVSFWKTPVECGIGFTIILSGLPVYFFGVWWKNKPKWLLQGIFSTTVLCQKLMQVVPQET

Structure (SMILES)	Activity [1]	inhibition [2]	Activity [3] [%]	Activity [4]	Activity [5]	EC50 ([5]; CHO-K1, 48 h) [µM]	IC50 [6] [µM]	Activity [7]	EC50 [8] [µM]	inhibition [9]
CC(C)(C)CCN1CCN([C@H](CNCc2ccccc2)Cc2ccccc2)C[C@@H]1Cc1ccccc1	Non-Toxic	inactive	2.1	Non-Toxic	Dose-dependent effect	0.75	11.7	Non-Toxic	3.27	–
Nc1cc(COc2c(Cl)cc(C[C@H](N)C(=O)O)cc2Cl)c2oc(-c3ccccc3)nc2c1	–	–	–	–	–	–	–	–	–	Active
